Tests used:
MCF7 = experiment: Growth inhibition of human MCF7 cells after 7 days by celltiter-glo assay; type: functional; settings: MCF7, 168 h
A549 = experiment: Growth inhibition of human A549 cells expressing p53 after 7 days by celltiter-glo assay; type: functional; settings: A549, 168 h
DU-145 = experiment: Growth inhibition of human DU145 cells after 7 days by celltiter-glo assay; type: functional; settings: DU-145, 168 h
HT-29 = experiment: Growth inhibition of human HT-29 cells after 7 days by celltiter-glo assay; type: functional; settings: HT-29, 168 h
[1] = Growth inhibition of human p53 deficient H1299 cells after 7 days by celltiter-glo assay; type: functional; settings: NCI-H1299, 168 h
How it was run: (§1)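 Cells seeded at 500 per well in 384-well plates. Compounds came from 30 mM DMSO stocks, serially diluted and tested in quadruplicate. Incubation was 7 d at 37 °C under 5% CO2. Calcein AM (10 μM) and EthD-1 were added, followed by a fluorescence read. CellTiter-Glo lysis was then done for 10 min at room temperature, with a luminescence read. GI50 came from curve fitting.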

SF-268 [2] = experiment: Ratio of compound GI50 to chlorambucil GI50 for human SF268 cells; type: functional
[3] = Growth inhibition of human p53 deficient Hep3B cells after 7 days by celltiter-glo assay; type: functional, Hep 3B2; settings: 168 h; how it was run: as §1
NCI-H460 = experiment: Growth inhibition of human NCI-H460 cells after 7 days by celltiter-glo assay; type: functional; settings: NCI-H460, 168 h
SF-268 [4] = experiment: Growth inhibition of human SF268 cells after 7 days by celltiter-glo assay; type: functional; settings: SF-268, 168 h
HCT-15 = experiment: Growth inhibition of human HCT15 cells after 7 days by celltiter-glo assay; type: functional; settings: HCT-15, 168 h
SK-OV-3 = experiment: Growth inhibition of human SKOV3 cells after 7 days by celltiter-glo assay; type: functional; settings: SK-OV-3, 168 h

Compound | GI50 (MCF7) [nM] | GI50 (A549) [nM] | GI50 (DU-145) [nM] | GI50 (HT-29) [nM] | GI50 [1] [nM] | RatioGI50 (SF-268 [2]) | GI50 [3] [nM] | GI50 (NCI-H460) [nM] | GI50 (SF-268 [4]) [nM] | GI50 (HCT-15) [nM] | GI50 (SK-OV-3) [nM]
CON(CCCc1ccc(N(CCCl)CCCl)cc1)[C@@H]1O[C@H]2[C@H](OC(=O)[C@H]2O)[C@H]1O | 1100 | 3700 | 1900 | 3600 | 400 | 12 | 1300 | 3800 | 460 | 990 | 5200
CON(CCCc1ccc(N(CCCl)CCCl)cc1)[C@H]1O[C@H](COCc2ccccc2)[C@@H](OCc2ccccc2)[C@@H]1OCc1ccccc1 | 82000 | > 100000 | > 100000 | 47000 | > 100000 |  | > 100000 | > 100000 | 80000 | 64000 | > 100000
CON(CCCc1ccc(N(CCCl)CCCl)cc1)C1O[C@@H](CO)[C@H](O)[C@@H](O)[C@@H]1O (stereo partly specified) | 3200 | 3300 | 4800 | 2900 | 550 |  | 3900 | 8000 | 2000 | 880 | 2500
CON(CCCc1ccc(N(CCCl)CCCl)cc1)C1O[C@@H](CO)[C@H](O)[C@H](O)[C@H]1O (stereo partly specified) | 7900 | 3100 | 4100 | 2100 | 1300 |  | 2000 | 7900 | 2300 | 1400 | 2500
CON(CCCc1ccc(N(CCCl)CCCl)cc1)[C@H]1C[C@@H](O)[C@H](O)[C@@H](C)O1 | 3100 | 3100 | 5500 | 3200 | 4800 |  | 3800 | 5700 | 2300 | 2500 | 3200
CON(CCCc1ccc(N(CCCl)CCCl)cc1)C1OC[C@@H](O)[C@@H](O)[C@H]1O (stereo partly specified) | 1100 | 2800 | 3800 | 2300 | 3600 |  | 2400 | 5900 | 1900 | 1800 | 2000
CON(CCCc1ccc(N(CCCl)CCCl)cc1)C1O[C@H](CO)[C@H](O)[C@H](O)[C@H]1O (stereo partly specified) | 1300 | 4400 | 5600 | 3300 | 1300 |  | 3600 | 9700 | 1900 | 2400 | 3400
CON(CCCc1ccc(N(CCCl)CCCl)cc1)[C@@H]1O[C@H](CO)[C@@H](O)[C@H](O)[C@H]1O | 1500 | 4500 | 5500 | 2900 | 1400 |  | 3400 | 12300 | 1800 | 2800 | 3000
CON(CCCc1ccc(N(CCCl)CCCl)cc1)[C@@H]1O[C@H](CO)[C@H](O)[C@H](O)[C@@H]1O | 1800 | 2700 | 3400 | 1900 | 2400 |  | 2600 | 4300 | 1700 | 2000 | 2000

From ChEMBL document CHEMBL1275392, “Assessment of chemoselective neoglycosylation methods using chlorambucil as a model” (2010)
